Measured values from ChEMBL document CHEMBL1153536, “5-lipoxygenase-activating protein inhibitors: development of 3-[3-tert-butylsulfanyl-1-[4-(6-methoxy-pyridin-3-yl)-benzyl]-5-(pyridin-2-ylmethoxy)-1H-indol-2-yl]-2,2-dimethyl-propionic acid (AM103)” (J Med Chem, 2009).
pIC50: −log10 of the molar value. Calls of active or inactive are those of the source. The rule behind the calls is not given here.

Key:
[1] = Half life in Sprague-Dawley rat at 2 mg/kg, iv; type: ADME, organism-based; set-up: dose 2 mg/kg, route intravenous; details: in vivo
Procedure, shortened: (§1)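 Male rats fasted overnight, 2 or 3 per route. Dosing was 2 mg/kg i.v. as a jugular bolus in PEG400/ethanol/water (40/10/50) and 10 mg/kg p.o. by gavage in 0.5% methylcellulose. Jugular cannula blood was sampled up to 24 h (8-9 samples). Plasma was acetonitrile-precipitated with buspirone internal standard and quantified by LC-MS/MS, positive ESI MRM, calibration […], LLOQ 1-5 ng/mL.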

[2] = Bioavailability in dog at 2 mg/kg, iv and 5 mg/kg, po; type: ADME, organism-based, Canis lupus familiaris; details: in vivo
[3] = Volume of distribution at steady state in Sprague-Dawley rat at 2 mg/kg, iv and 10 mg/kg, po; type: ADME, organism-based; details: in vivo, read-out: Vdss; procedure, shortened: as §1
Cytochrome P450 3A4 [4] = biological target: T1, Cytochrome P450 3A4 (Homo sapiens, UniProt P08684); experiment: Inhibition of CYP3A4; type: ADME
T1 sequence (P08684 whole entry): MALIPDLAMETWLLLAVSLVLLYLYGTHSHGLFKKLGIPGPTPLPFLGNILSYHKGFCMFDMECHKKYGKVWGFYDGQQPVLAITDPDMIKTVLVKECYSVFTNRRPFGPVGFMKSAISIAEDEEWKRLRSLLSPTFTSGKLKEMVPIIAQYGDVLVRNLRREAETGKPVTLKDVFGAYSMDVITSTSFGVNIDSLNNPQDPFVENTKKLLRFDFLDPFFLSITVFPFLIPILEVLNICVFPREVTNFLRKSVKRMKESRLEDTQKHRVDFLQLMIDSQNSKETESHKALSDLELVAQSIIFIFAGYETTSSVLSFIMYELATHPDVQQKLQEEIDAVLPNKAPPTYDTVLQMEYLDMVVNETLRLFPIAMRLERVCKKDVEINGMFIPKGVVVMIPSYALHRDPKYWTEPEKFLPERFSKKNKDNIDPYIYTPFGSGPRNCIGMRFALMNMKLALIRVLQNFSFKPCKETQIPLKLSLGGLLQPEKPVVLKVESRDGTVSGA

[5] = Clearance in Sprague-Dawley rat at 2 mg/kg, iv and 10 mg/kg, po; type: ADME, organism-based; details: in vivo; procedure, shortened: as §1
[6] = Plasma concentration in BALB/c mouse at 10 mg/kg, po after 6 hrs; type: ADME, organism-based; set-up: dose 10 mg/kg, route oral
Procedure, shortened: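 Female BALB/c mice, separate cohort (n = 6). Single oral dose 10 mg/kg; plasma drug level measured 6 h post-dose.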

Cytochrome P450 2C19 = Cytochrome P450 2C19 (Homo sapiens, UniProt P33261); experiment: Inhibition of CYP2C19; type: ADME
Chain of Cytochrome P450 2C19 (P33261 whole entry): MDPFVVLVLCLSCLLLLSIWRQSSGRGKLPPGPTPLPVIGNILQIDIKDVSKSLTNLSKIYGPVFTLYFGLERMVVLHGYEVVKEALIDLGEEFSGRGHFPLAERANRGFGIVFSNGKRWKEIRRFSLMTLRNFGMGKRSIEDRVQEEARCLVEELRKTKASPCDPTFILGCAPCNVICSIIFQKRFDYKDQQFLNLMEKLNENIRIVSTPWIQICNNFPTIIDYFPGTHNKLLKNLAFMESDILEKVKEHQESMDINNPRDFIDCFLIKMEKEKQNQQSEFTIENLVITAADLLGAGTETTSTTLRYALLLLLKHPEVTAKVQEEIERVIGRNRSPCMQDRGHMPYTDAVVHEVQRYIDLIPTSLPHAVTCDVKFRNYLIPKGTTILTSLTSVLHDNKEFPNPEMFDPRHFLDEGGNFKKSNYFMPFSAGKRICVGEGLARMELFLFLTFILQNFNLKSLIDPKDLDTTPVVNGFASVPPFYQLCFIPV

Cytochrome P450 3A4 [7] = biological target: T1, Cytochrome P450 3A4; experiment: Inhibition of CYP3A4 assessed as inhibition rate
Mus musculus [8] = experiment: Antiasthamatic activity against ovalbumin-induced airway lung inflammation in BALB/c mouse bronchoalveolar lavage model assessed as inhibition of increase om cysteinyl leukotrienes level at 10 mg/kg, po every 6 hrs administered 2 hrs prior to ovalbumin-challenge after 24 hrs; type: functional
Procedure, shortened: (§2)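 Female BALB/c mice (20-25 g) were sensitized i.p. with OVA 100 μg/alum on days 0 and 14, then given intranasal OVA 50 μg in saline on day 21 under isoflurane. Oral 0.5% methocel vehicle or drug 10 mg/kg started 2 h before challenge, then every 6 h (4 doses). BAL with 4 × 0.3 mL PBS at 24 h; CysLTs and IL-5 by EIA, EPO by peroxidase assay.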

Blood = experiment: Inhibition of calcium ionophore A-23187-stimulated LTB4 production in human whole blood by ELISA; type: functional, tissue-based
Procedure, shortened: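 Heparinized human whole blood preincubated 15 min at 37 °C with compound in DMSO. Stimulated 30 min at 37 °C with A23187 (2 μL of 1.5 mM into 150 μL). Plasma LTB4 measured by ELISA at 1:100 dilution; IC50 by nonlinear regression. A single value is one assay averaging two donors.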

[9] = Inhibition of calcium ionophore A-23187-stimulated LTB4 production in human leukocytes by ELISA; type: functional, cell-based; details: Leukocyte
Procedure, shortened: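 Dextran-sedimented, hypotonically lysed human leukocytes at 1.25 × 10^5 cells/mL, preincubated 5 min at 37 °C with compound in DMSO. Stimulated 5 min at 37 °C with A23187 (5 μL of 0.5 mM into 250 μL). Supernatant LTB4 measured by ELISA at 1:4 dilution; IC50 by nonlinear regression of % inhibition vs log concentration.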

Mus musculus [10] = experiment: Antiasthamatic activity against ovalbumin-induced airway lung inflammation in BALB/c mouse bronchoalveolar lavage model assessed as inhibition of increase in eosinophile peroxidase level at 10 mg/kg, po every 6 hrs administered 2 hrs prior to ovalbumin-challenge after 24 hrs; type: functional; procedure, shortened: as §2
Cytochrome P450 2D6 = Cytochrome P450 2D6 (Homo sapiens, UniProt P10635); experiment: Inhibition of CYP2D6; type: ADME
Chain of Cytochrome P450 2D6 (P10635 whole entry): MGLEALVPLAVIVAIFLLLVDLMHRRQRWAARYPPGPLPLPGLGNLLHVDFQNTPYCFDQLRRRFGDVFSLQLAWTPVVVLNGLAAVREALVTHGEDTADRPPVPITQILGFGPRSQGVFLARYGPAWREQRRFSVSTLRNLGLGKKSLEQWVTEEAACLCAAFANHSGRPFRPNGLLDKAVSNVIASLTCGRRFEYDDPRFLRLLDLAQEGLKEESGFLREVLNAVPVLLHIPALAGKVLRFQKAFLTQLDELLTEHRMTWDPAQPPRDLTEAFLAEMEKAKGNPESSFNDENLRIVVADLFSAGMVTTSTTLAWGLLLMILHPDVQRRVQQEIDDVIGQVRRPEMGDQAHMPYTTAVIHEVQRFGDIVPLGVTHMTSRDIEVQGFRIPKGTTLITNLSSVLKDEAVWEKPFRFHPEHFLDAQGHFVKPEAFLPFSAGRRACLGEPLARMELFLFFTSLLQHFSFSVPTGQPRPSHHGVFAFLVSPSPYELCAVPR

[11] = Half life in dog at 2 mg/kg, iv; type: ADME, organism-based, Canis lupus familiaris; set-up: dose 2 mg/kg, route intravenous; details: in vivo
[12] = (§3) Bioavailability in Sprague-Dawley rat at 2 mg/kg, iv and 10 mg/kg, po; type: ADME, organism-based; details: Sprague-Dawley, in vivo; procedure, shortened: as §1
Cytochrome P450 1A2 = biological target: T2, Cytochrome P450 1A2 (Homo sapiens, UniProt P05177); experiment: Inhibition of CYP1A2; type: ADME
T2 sequence (P05177 whole entry): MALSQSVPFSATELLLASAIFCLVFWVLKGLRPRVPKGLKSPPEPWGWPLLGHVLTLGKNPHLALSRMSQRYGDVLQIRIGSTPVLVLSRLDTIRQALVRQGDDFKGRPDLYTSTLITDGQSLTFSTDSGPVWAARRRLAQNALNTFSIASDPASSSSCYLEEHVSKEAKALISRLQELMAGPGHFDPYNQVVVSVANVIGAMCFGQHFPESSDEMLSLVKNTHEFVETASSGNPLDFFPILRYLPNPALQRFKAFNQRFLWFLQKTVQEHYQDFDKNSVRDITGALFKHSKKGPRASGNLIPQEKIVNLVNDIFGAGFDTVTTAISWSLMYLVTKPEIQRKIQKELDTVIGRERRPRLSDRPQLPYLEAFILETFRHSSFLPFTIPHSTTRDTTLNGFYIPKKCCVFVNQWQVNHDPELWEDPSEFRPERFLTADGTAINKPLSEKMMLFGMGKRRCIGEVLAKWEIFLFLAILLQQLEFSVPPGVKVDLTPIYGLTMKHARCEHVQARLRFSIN

[13] = Volume of distribution in dog at 2 mg/kg, iv and 5 mg/kg, po; type: ADME, organism-based, Canis lupus familiaris; details: in vivo
Cytochrome P450 2C9 = Cytochrome P450 2C9 (Homo sapiens, UniProt P11712); experiment: Inhibition of CYP2C9; type: ADME
Chain of Cytochrome P450 2C9 (P11712 whole entry): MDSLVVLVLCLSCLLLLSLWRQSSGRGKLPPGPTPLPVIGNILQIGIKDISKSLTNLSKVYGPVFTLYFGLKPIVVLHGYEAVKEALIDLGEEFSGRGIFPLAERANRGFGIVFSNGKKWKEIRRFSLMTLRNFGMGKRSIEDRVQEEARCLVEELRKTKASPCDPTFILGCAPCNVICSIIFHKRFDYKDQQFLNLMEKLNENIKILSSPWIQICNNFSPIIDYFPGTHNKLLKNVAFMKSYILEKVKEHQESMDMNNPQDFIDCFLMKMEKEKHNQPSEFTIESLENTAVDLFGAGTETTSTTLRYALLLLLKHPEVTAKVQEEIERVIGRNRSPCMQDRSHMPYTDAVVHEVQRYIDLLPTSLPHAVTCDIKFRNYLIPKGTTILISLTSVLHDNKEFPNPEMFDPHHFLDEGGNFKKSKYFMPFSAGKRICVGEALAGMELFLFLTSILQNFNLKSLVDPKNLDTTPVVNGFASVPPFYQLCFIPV

[14] = AUC in Sprague-Dawley rat at 10 mg/kg, po; type: ADME, organism-based; set-up: dose 10 mg/kg, route oral; details: plasma; procedure, shortened: as §1
[15] = biological target: T3, Arachidonate 5-lipoxygenase-activating protein (Homo sapiens, UniProt P20292); experiment: Displacement of [3H]3-[5-(pyrid-2-ylmethoxy)-3-tert-butylthio-1-benzyl-indol-2-yl]-2,2-dimethylpropionic acid from FLAP in human polymorphonuclear cell membrane
T3 sequence (P20292 whole entry): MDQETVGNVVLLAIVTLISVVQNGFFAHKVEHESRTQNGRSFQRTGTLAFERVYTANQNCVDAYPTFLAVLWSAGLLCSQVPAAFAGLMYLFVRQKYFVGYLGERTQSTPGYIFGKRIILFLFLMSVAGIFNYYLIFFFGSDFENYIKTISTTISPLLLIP

[16] = Cmax in Sprague-Dawley rat after 10 mg/kg oral dose; type: ADME, organism-based; set-up: dose 10 mg/kg, route oral; details: in vivo; procedure, shortened: as §1
Mus musculus [17] = experiment: Antiasthamatic activity against ovalbumin-induced airway lung inflammation in BALB/c mouse bronchoalveolar lavage model assessed as inhibition of increase in IL5 level at 10 mg/kg, po every 6 hrs administered 2 hrs prior to ovalbumin-challenge after 24 hrs; type: functional, organism-based; set-up: dose 10 mg/kg; procedure, shortened: as §2
Rattus norvegicus [18] = experiment: as §3; type: ADME, organism-based; details: in vivo; procedure, shortened: as §1
[19] = Half life in Sprague-Dawley rat at 10 mg/kg, po; type: ADME, organism-based; set-up: dose 10 mg/kg, route oral; details: in vivo; procedure, shortened: as §1
CYP3A4 = CYP3A4 (Homo sapiens, UniProt P08684); experiment: Inhibition of CYP3A4 at 10 uM; type: ADME
Chain of CYP3A4 (P08684 whole entry): as the sequence (P08684 whole entry) above

Rattus norvegicus [20] = experiment: Volume of distribution at steady state in Sprague-Dawley rat at 10 mg/kg, po; type: ADME, organism-based; set-up: dose 10 mg/kg, route oral; details: in vivo; procedure, shortened: as §1
[21] = Clearance in Sprague-Dawley rat 10 mg/kg, po; type: ADME, organism-based; set-up: dose 10 mg/kg, route oral; details: in vivo; procedure, shortened: as §1

Structure (SMILES) | pIC50 (Cytochrome P450 3A4 [4]) | pIC50 (Blood) | pIC50 [9] | pIC50 (Cytochrome P450 2D6) | pIC50 (Cytochrome P450 2C9) | pIC50 [15] | also measured
COc1ccc(-c2ccc(Cn3c(CC(C)(C)C(=O)O)c(SC(C)(C)C)c4cc(OCc5ccccn5)ccc43)cc2)cn1 | < 4.30 | 6.46 | 9.30 | < 4.52 | < 4.30 | 8.38 | half-life [1]: 2.2 h; bioavailability [2]: 64%; Vd [3]: 0.3 L/kg; clearance [5]: 5.4 mL/min/kg; concentration at 6 h [6]: 406 nM; pIC50 (Cytochrome P450 2C19): < 4.30; TDI (Cytochrome P450 3A4 [7]): 0.015 min⁻¹; inhibition in vivo at 10 mg/kg (Mus musculus [8]): 60%; inhibition in vivo at 10 mg/kg (Mus musculus [10]): 60%; half-life [11]: 5.2 h; bioavailability [12]: 100%; pIC50 (Cytochrome P450 1A2): < 4.30; Vd [13]: 0.41 L/kg; AUC [14]: 26000 ng·h/mL; Cmax [16]: 9000 ng/mL; Activity (Mus musculus [17]): Active
Cc1ccc(-c2ccc(Cn3c(CC(C)(C)C(=O)O)c(SC(C)(C)C)c4cc(OCc5ccccn5)ccc43)cc2)nn1 |  | 5.36 | 7.77 |  |  | 7.57 | 
CC(C)(Cc1cc2cc(OCc3ccccn3)ccc2n1Cc1ccc(-c2nccs2)cc1)C(=O)O |  | 5.26 | 7.72 |  |  | 6.52 | 
CC(C)(Cc1c(C(=O)C2CCC2)c2cc(OCc3ccccn3)ccc2n1Cc1ccc(-c2nccs2)cc1)C(=O)O |  | 4.47 | 6.89 |  |  | 6.35 | 
COc1ccc(-c2ccc(Cn3c(CC(C)(C)C(=O)O)c([S+]([O-])C(C)(C)C)c4cc(OCc5ccccn5)ccc43)cc2)cn1 (centres undefined) |  |  | 5.70 |  |  | 6.10 | 
CC(C)(C)Sc1c(CC(C)(C)C(=O)O)n(Cc2ccc(-c3cnccn3)cc2)c2ccc(OCc3ccccn3)cc12 |  | 5.78 | 7.92 |  |  | 7.55 | 
CC(C)(C)Sc1c(CC(C)(C)C(=O)O)n(Cc2ccc(-c3ncccn3)cc2)c2ccc(OCc3ccccn3)cc12 | < 5.00 | 5.92 | 8.19 | < 5.00 | < 5.00 | 8.16 | 
COc1ccc(-c2ccc(Cn3c(CC(C)(C)C(=O)O)c(SC(C)(C)C)c4cc(OCc5ccccn5)ccc43)cc2)nc1 |  | 6.56 | 8.39 | < 5.00 | < 5.00 | 8.17 | half-life [19]: 1.9 h; inhibition at 10 µM (CYP3A4): 61%; Vdss (Rattus norvegicus [20]): 0.51 L/kg; bioavailability [12]: 100%; CL/F [21]: 2.8 mL/min/kg; AUC [14]: 61600 ng·h/mL; Cmax [16]: 21800 ng/mL

Stronger by pIC50 [15], values ahead:

pIC50 (Cytochrome P450 3A4 [4]) | pIC50 (Blood) | pIC50 [9] | pIC50 (Cytochrome P450 2D6) | pIC50 (Cytochrome P450 2C9) | pIC50 [15] | Structure (SMILES) | also measured
4.82 | 5.80 | 8.44 | < 4.52 | 4.57 | 8.40 | COc1ccc(-c2ccc(Cn3c(CC(C)(C)C(=O)O)c(SC(C)(C)C)c4cc(OCc5ccccn5)ccc43)cc2)nn1 | half-life [1]: 2.1 h; Vd [3]: 0.47 L/kg; F (Rattus norvegicus [18]): 42%; Cmax [16]: 7900 ng/mL
 |  |  |  |  | 8.68 | CC(C)(C)Sc1c(CC(C)(C)C(=O)O)n(Cc2ccc(-c3ncc(F)s3)cc2)c2ccc(OCc3ccccn3)cc12 | TDI (Cytochrome P450 3A4 [7]): 0.017 min⁻¹
 |  |  |  |  | 8.48 | COc1nc(-c2ccc(Cn3c(CC(C)(C)C(=O)O)c(SC(C)(C)C)c4cc(OCc5ccccn5)ccc43)cc2)cs1 | TDI (Cytochrome P450 3A4 [7]): 0.018 min⁻¹
4.94 | 6.29 | 9.10 | < 4.52 | 6.00 | 8.77 | CC(C)(C)Sc1c(CC(C)(C)C(=O)O)n(Cc2ccc(Cl)cc2)c2ccc(OCc3ccccn3)cc12 | 
